Values joined by “and” are separate entries in the source; they are usually repeats but may differ in a detail not shown here. Identical values can stand only once.
What was measured:
Rattus norvegicus [1] = assay: Percent reduction of edema was measured after oral administration at 200 mg/kg using carrageenan-induced pedal edema assay; format: functional
Summary of the method: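 Rats fasted 2 h; single oral 200 mg/kg in 0.25% methylcellulose, vehicle controls. Carrageenan (1% sterile, 0.05 cm³) injected into left hind foot pad 1 h after dosing. Paw volume measured at peak swelling, 3 h, by displacement apparatus; edema from differential paw volume, expressed as % reduction vs control.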

[2] = (§1) Lethal dose of compound was determined in mice by standard multidimensional observational assay; format: toxicity, organism-based; settings: mouse, in vivo
Summary of the method: (§2)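 Approximate LD50 in mice, estimated from a standard multidimensional observational assay and calculated by the Litchfield–Wilcoxon method.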

Mus musculus = species: Mus musculus; assay: as §1; format: toxicity, organism-based; settings: in vivo; summary of the method: as §2
Rattus norvegicus [3] = assay: Effective dose of compound that reduce edema by at least 25% in 50% of animals; format: functional
Summary of the method: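 Rats, fasted 2 h, water ad libitum; compound given orally in 0.25% methylcellulose, controls vehicle only, at several doses below the 200 mg/kg screen. Carrageenan (1% sterile, 0.05 cm³) injected into left hind foot pad 1 h later. Paw volume measured at 3 h.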

Rattus norvegicus [4] = assay: Effective dose of compound that reduce edema in adrenolectomized rats by at least 25% in 50% of animals; format: functional
Summary of the method: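 Rats adrenalectomized several days before assay; otherwise as the intact-rat test: fasted 2 h, oral dosing in 0.25% methylcellulose at several doses, carrageenan (1%, 0.05 cm³) into left hind foot pad 1 h later, paw volume at 3 h.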

[5] = Rattus norvegicus, read-out: ED50

SMILES | Reduction (Rattus norvegicus [1]; 200 mg/kg) | LD50 [2] [mg/kg] | LD50 (Mus musculus) [mg/kg] | ED50 (Rattus norvegicus [3]; [5]) [mg/kg] | ED50 (Rattus norvegicus [4]) [mg/kg] | Reduction (Rattus norvegicus [1]) [%] | ED50 (Rattus norvegicus [3]) [mg/kg]
Cc1cc(=O)c(C(=O)Nc2ccccc2Cl)c(C)n1-c1ccccc1Cl | 2% and 8% | 562 | 562 | – | – | – | –
COc1ccccc1NC(=O)c1c(C)n(-c2ccccc2OC)c(C)cc1=O | – | 562 | 300 | 28 | 200 | – | –
Cc1cccc(NC(=O)c2c(C)n(-c3cccc(C)c3C)c(C)cc2=O)c1C | – | 562 | – | – | – | 0 | –
Cc1c(Br)c(=O)c(C(=O)Nc2ccccc2)c(C)n1-c1ccccc1 | – | 562 | – | – | – | 23 | –
Cc1cc(=O)c(C(=O)Nc2ccc(Cl)cc2)c(C)n1-c1ccc(Cl)cc1 | 58% and 62% | – | – | – | – | – | –
Cc1ccccc1NC(=O)c1c(C)n(-c2ccccc2C)c(C)cc1=O | 17% and 49% | 562 | – | 80 | 84.8 | – | –
COc1ccc(OC)c(NC(=O)c2c(C)n(-c3cc(OC)ccc3OC)c(C)cc2=O)c1 | – | 562 | – | – | – | 0 | –
Cc1cc(=O)c(C(=O)Nc2ccccc2)c(C)n1-c1ccccc1 | 25% and 33% | 562 | 562 | 200 | – | – | >200
Cc1cc(C)c(NC(=O)c2c(C)n(-c3c(C)cc(C)cc3C)c(C)cc2=O)c(C)c1 | – | – | – | – | – | 53 | –
Cc1cccc(C)c1NC(=O)c1c(C)n(-c2c(C)cccc2C)c(C)cc1=O | 31% and 26% | – | – | – | – | – | –
O=C(Nc1ccccc1)c1c(-c2ccccc2)n(-c2ccccc2)c(-c2ccccc2)cc1=O | – | 562 | – | – | – | 0 | –

— ChEMBL document CHEMBL1122003, “Preparation and antiinflammatory activity of 2- and 4-pyridones” (J Med Chem, 1982)
